Measurements taken from ChEMBL document CHEMBL1137805, “In vitro cytotoxicity of the protoberberine-type alkaloids” (2001).

Tests used:
Assay type in all cases: functional
[1] = Cytotoxicity against human colon cancer cells; conditions: Cancer cell lines
How it was run: (§1)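 Subpanel values are mean GI50 over the panel's strains of each tumour type: breast 5, colon 6, lung 6 or 7, ovarian 5, stomach 6. […] Cells were grown in RPMI 1640 with 5% FBS at 37 °C under 5% CO2.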

[2] = Cytotoxicity against human stomach cancer cells; conditions: Cancer cell lines; how it was run: as §1
[3] = Cytotoxicity against human ovarian cancer cells; conditions: Cancer cell lines; how it was run: as §1
MKN-28 = test: Cytotoxicity against human MKN28 cells
How it was run: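 Each line was grown in RPMI 1640 with 5% FBS and penicillin ([…]) at 37 °C under 5% CO2. Cells were plated, attached overnight, and exposed to drug for 48 h. Sulforhodamine B staining was read at 525 nm, with control, test and time-zero absorbances. % growth = 100×(T−T0)/(C−T0), or […] T<T0. GI50 is the concentration giving 50% growth.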

[4] = Cytotoxicity against human breast cancer cells; conditions: Cancer cell lines; how it was run: as §1
[5] = Cytotoxicity against human lung cancer cells; conditions: Cancer cell lines; how it was run: as §1
[6] = Cytotoxicity against human CNS cancer cells; conditions: Cancer cell lines

| SMILES | GI50 [1] [nM] | GI50 [2] [nM] | GI50 [3] [nM] | GI50 (MKN-28) [nM] | GI50 [4] [nM] | GI50 [5] [nM] | GI50 [6] [nM] |
| --- | --- | --- | --- | --- | --- | --- | --- |
| COc1cc(Br)c2cc3[n+](c(-c4ccccc4)c2c1OC)CCc1cc2c(cc1-3)OCO2 | 1550 | 1910 | 2450 | < 2690 | 1000 | 2190 | 2000 |
| CCCCCCc1c2[n+](cc3c(OC)c(OC)ccc13)CCc1cc3c(cc1-2)OCO3 | 720 | 760 | 1170 | 830 | 760 | 490 | 1200 |
| CCCCCCc1c2c(OC)c(OC)cc(Br)c2cc2[n+]1CCc1cc3c(cc1-2)OCO3 | 440 | 340 | 480 | 410 | 310 | 410 | 410 |
| COc1cccc2c1C(=O)c1c(O)c3c(c(O)c1C2=O)C[C@@](O)(C(=O)CO)C[C@@H]3O[C@H]1C[C@H](N)[C@H](O)[C@H](C)O1 [DOXORUBICIN] | 2550 | 5820 | 4350 |  | 1820 | 400 |  |
| CCCCCCc1c2[n+](cc3c(OC)c(OC)ccc13)CCc1cc(OC)c(OC)cc1-2 [13-HEXYLPALMATINE] | 1820 | 3470 | 2880 | < 2690 | 1050 | 2140 | 2950 |
| CCCCc1c2[n+](cc3c(OC)c(OC)ccc13)CCc1cc3c(cc1-2)OCO3 | 2510 | 3900 | 5250 | < 2690 | 6310 | 1780 | 3710 |
| CCCCc1c2c(OC)c(OC)cc(Br)c2cc2[n+]1CCc1cc3c(cc1-2)OCO3 | 1110 | 1290 | 1380 | < 2690 | 520 | 1540 | 1910 |
| CO[C@@]12[C@H](COC(N)=O)C3=C(C(=O)C(C)=C(N)C3=O)N1C[C@@H]1N[C@@H]12 [MITOMYCIN] | 180 | 100 | 120 |  | 34 | 23 |  |
